Results: ChEMBL document CHEMBL4152188, “Design, synthesis and biological evaluation of C(4) substituted monobactams as antibacterial agents against multidrug-resistant Gram-negative bacteria” (Eur J Med Chem, 2018)
≈ marks a conversion by molar mass, not a printed value.

Tests used:
Format in all cases: functional
Pseudomonas aeruginosa [1] = assay: Antibacterial activity against IMP-4 producing Pseudomonas aeruginosa isolate 209471 after 18 hrs in presence of BPL by CLSI broth microdilution method; settings: isolate 209471, 18 h
Method in brief: (§1)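 CLSI broth microdilution against clinical isolates (ESBL E. coli, KPC-2 MDR K. pneumoniae, IMP-4 MDR P. aeruginosa; five per species). Iron limitation: Mueller-Hinton broth supplemented with 16 mg/liter 2,2'-bipyridyl to complex iron and induce iron uptake systems. Read-out: MIC.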

Klebsiella pneumoniae [2] = assay: Antibacterial activity against KPC-2 producing Klebsiella pneumoniae isolate 212232 after 18 hrs in presence of BPL by CLSI broth microdilution method; settings: isolate 212232, 18 h; method in brief: as §1
Escherichia coli [3] = assay: Antibacterial activity against extended-spectrum beta-lactamase producing Escherichia coli isolate 106342 after 18 hrs in presence of BPL by CLSI broth microdilution method; settings: isolate 106342, 18 h; method in brief: as §1
Escherichia coli [4] = assay: Selectivity index, ratio of MIC for against Escherichia coli isolate 210737 to MIC for Escherichia coli isolate 210737 in presence of BPL
Escherichia coli [5] = assay: Antibacterial activity against extended-spectrum beta-lactamase producing Escherichia coli isolate 106342 after 18 hrs by CLSI broth microdilution method; settings: isolate 106342, 18 h
Pseudomonas aeruginosa [6] = assay: Antibacterial activity against IMP-4 producing Pseudomonas aeruginosa isolate 212886 after 18 hrs in presence of BPL by CLSI broth microdilution method; settings: isolate 212886, 18 h; method in brief: as §1
Pseudomonas aeruginosa [7] = assay: Antibacterial activity against IMP-4 producing Pseudomonas aeruginosa isolate 209471 after 18 hrs by CLSI broth microdilution method; settings: isolate 209471, 18 h
Escherichia coli [8] = assay: Selectivity index, ratio of MIC for against extended-spectrum beta-lactamase producing Escherichia coli isolate 106342 to MIC for extended-spectrum beta-lactamase producing Escherichia coli isolate 106342 in presence of BPL
Escherichia coli [9] = assay: Antibacterial activity against extended-spectrum beta-lactamase producing Escherichia coli isolate 209285 after 18 hrs by CLSI broth microdilution method; settings: isolate 209285, 18 h
Pseudomonas aeruginosa [10] = assay: Antibacterial activity against IMP-4 producing Pseudomonas aeruginosa isolate 208247 after 18 hrs by CLSI broth microdilution method; settings: isolate 208247, 18 h
Pseudomonas aeruginosa [11] = assay: Antibacterial activity against IMP-4 producing Pseudomonas aeruginosa isolate 209321 after 18 hrs by CLSI broth microdilution method; settings: isolate 209321, 18 h
Pseudomonas aeruginosa [12] = assay: Selectivity index, ratio of MIC for against IMP-4 producing Pseudomonas aeruginosa isolate 209471 to MIC for against IMP-4 producing Pseudomonas aeruginosa isolate 209471 in presence of BPL
Klebsiella pneumoniae [13] = assay: Selectivity index, ratio of MIC for against KPC-2 producing Klebsiella pneumoniae isolate 209632 to MIC for against KPC-2 producing Klebsiella pneumoniae isolate 209632 in presence of BPL
Pseudomonas aeruginosa [14] = assay: Selectivity index, ratio of MIC for against IMP-4 producing Pseudomonas aeruginosa isolate 212886 to MIC for against IMP-4 producing Pseudomonas aeruginosa isolate 212886 in presence of BPL
Escherichia coli [15] = assay: Antibacterial activity against extended-spectrum beta-lactamase producing Escherichia coli isolate 212648 after 18 hrs by CLSI broth microdilution method; settings: isolate 212648, 18 h
Pseudomonas aeruginosa [16] = assay: Antibacterial activity against IMP-4 producing Pseudomonas aeruginosa isolate 207272 after 18 hrs in presence of BPL by CLSI broth microdilution method; settings: isolate 207272, 18 h; method in brief: as §1
Escherichia coli [17] = assay: Antibacterial activity against extended-spectrum beta-lactamase producing Escherichia coli isolate 209285 after 18 hrs in presence of BPL by CLSI broth microdilution method; settings: isolate 209285, 18 h; method in brief: as §1
Pseudomonas aeruginosa [18] = assay: Selectivity index, ratio of MIC for against IMP-4 producing Pseudomonas aeruginosa isolate 209321 to MIC for against IMP-4 producing Pseudomonas aeruginosa isolate 209321 in presence of BPL
Klebsiella pneumoniae [19] = assay: Antibacterial activity against KPC-2 producing Klebsiella pneumoniae isolate 212423 after 18 hrs by CLSI broth microdilution method; settings: isolate 212423, 18 h
Escherichia coli [20] = assay: Antibacterial activity against extended-spectrum beta-lactamase producing Escherichia coli isolate 208687 after 18 hrs in presence of BPL by CLSI broth microdilution method; settings: isolate 208687, 18 h; method in brief: as §1
Klebsiella pneumoniae [21] = assay: Antibacterial activity against KPC-2 producing Klebsiella pneumoniae isolate 212232 after 18 hrs by CLSI broth microdilution method; settings: isolate 212232, 18 h
Escherichia coli [22] = assay: Selectivity index, ratio of MIC for against extended-spectrum beta-lactamase producing Escherichia coli isolate 209285 to MIC for extended-spectrum beta-lactamase producing Escherichia coli isolate 209285 in presence of BPL
Pseudomonas aeruginosa [23] = assay: Selectivity index, ratio of MIC for against IMP-4 producing Pseudomonas aeruginosa isolate 207272 to MIC for against IMP-4 producing Pseudomonas aeruginosa isolate 207272 in presence of BPL
Pseudomonas aeruginosa [24] = assay: Antibacterial activity against IMP-4 producing Pseudomonas aeruginosa isolate 212886 after 18 hrs by CLSI broth microdilution method; settings: isolate 212886, 18 h
Escherichia coli [25] = assay: Antibacterial activity against extended-spectrum beta-lactamase producing Escherichia coli isolate 208687 after 18 hrs by CLSI broth microdilution method; settings: isolate 208687, 18 h
Klebsiella pneumoniae [26] = assay: Selectivity index, ratio of MIC for against KPC-2 producing Klebsiella pneumoniae isolate 212423 to MIC for against KPC-2 producing Klebsiella pneumoniae isolate 212423 in presence of BPL
Klebsiella pneumoniae [27] = assay: Antibacterial activity against KPC-2 producing Klebsiella pneumoniae isolate 209735 after 18 hrs in presence of BPL by CLSI broth microdilution method; settings: isolate 209735, 18 h; method in brief: as §1
Klebsiella pneumoniae [28] = assay: Antibacterial activity against KPC-2 producing Klebsiella pneumoniae isolate 209735 after 18 hrs by CLSI broth microdilution method; settings: isolate 209735, 18 h
Pseudomonas aeruginosa [29] = assay: Antibacterial activity against IMP-4 producing Pseudomonas aeruginosa isolate 209321 after 18 hrs in presence of BPL by CLSI broth microdilution method; settings: isolate 209321, 18 h; method in brief: as §1
Escherichia coli [30] = assay: Antibacterial activity against extended-spectrum beta-lactamase producing Escherichia coli isolate 212648 after 18 hrs in presence of BPL by CLSI broth microdilution method; settings: isolate 212648, 18 h; method in brief: as §1
Klebsiella pneumoniae [31] = assay: Antibacterial activity against KPC-2 producing Klebsiella pneumoniae isolate 212229 after 18 hrs by CLSI broth microdilution method; settings: isolate 212229, 18 h
Escherichia coli [32] = assay: Selectivity index, ratio of MIC for against extended-spectrum beta-lactamase producing Escherichia coli isolate 208687 to MIC for extended-spectrum beta-lactamase producing Escherichia coli isolate 208687 in presence of BPL
Escherichia coli [33] = assay: Selectivity index, ratio of MIC for against extended-spectrum beta-lactamase producing Escherichia coli isolate 212648 to MIC for extended-spectrum beta-lactamase producing Escherichia coli isolate 212648 in presence of BPL
Klebsiella pneumoniae [34] = assay: Antibacterial activity against KPC-2 producing Klebsiella pneumoniae isolate 209632 after 18 hrs by CLSI broth microdilution method; settings: isolate 209632, 18 h
Klebsiella pneumoniae [35] = assay: Selectivity index, ratio of MIC for against KPC-2 producing Klebsiella pneumoniae isolate 209735 to MIC for against KPC-2 producing Klebsiella pneumoniae isolate 209735 in presence of BPL
Klebsiella pneumoniae [36] = assay: Antibacterial activity against KPC-2 producing Klebsiella pneumoniae isolate 209632 after 18 hrs in presence of BPL by CLSI broth microdilution method; settings: isolate 209632, 18 h; method in brief: as §1
Escherichia coli [37] = assay: Antibacterial activity against Escherichia coli isolate 210737 after 18 hrs in presence of BPL by CLSI broth microdilution method; settings: isolate 210737, 18 h; method in brief: as §1
Pseudomonas aeruginosa [38] = assay: Antibacterial activity against IMP-4 producing Pseudomonas aeruginosa isolate 208247 after 18 hrs in presence of BPL by CLSI broth microdilution method; settings: isolate 208247, 18 h; method in brief: as §1
Klebsiella pneumoniae [39] = assay: Selectivity index, ratio of MIC for against KPC-2 producing Klebsiella pneumoniae isolate 212232 to MIC for against KPC-2 producing Klebsiella pneumoniae isolate 212232 in presence of BPL
Pseudomonas aeruginosa [40] = assay: Antibacterial activity against IMP-4 producing Pseudomonas aeruginosa isolate 207272 after 18 hrs by CLSI broth microdilution method; settings: isolate 207272, 18 h
Klebsiella pneumoniae [41] = assay: Antibacterial activity against KPC-2 producing Klebsiella pneumoniae isolate 212229 after 18 hrs in presence of BPL by CLSI broth microdilution method; settings: isolate 212229, 18 h; method in brief: as §1
Klebsiella pneumoniae [42] = assay: Selectivity index, ratio of MIC for against KPC-2 producing Klebsiella pneumoniae isolate 212229 to MIC for against KPC-2 producing Klebsiella pneumoniae isolate 212229 in presence of BPL
Klebsiella pneumoniae [43] = assay: Antibacterial activity against KPC-2 producing Klebsiella pneumoniae isolate 212423 after 18 hrs in presence of BPL by CLSI broth microdilution method; settings: isolate 212423, 18 h; method in brief: as §1
Escherichia coli [44] = assay: Antibacterial activity against Escherichia coli isolate 210737 after 18 hrs by CLSI broth microdilution method; settings: isolate 210737, 18 h
Pseudomonas aeruginosa [45] = assay: Selectivity index, ratio of MIC for against IMP-4 producing Pseudomonas aeruginosa isolate 208247 to MIC for against IMP-4 producing Pseudomonas aeruginosa isolate 208247 in presence of BPL

- MIC (Pseudomonas aeruginosa [1]): 32 µg/mL
- MIC (Klebsiella pneumoniae [2]): 4 µg/mL
- MIC (Escherichia coli [3]): 4 µg/mL
- MIC (Escherichia coli [5]): 8 µg/mL (≈ 10 µM)
- MIC (Pseudomonas aeruginosa [6]): > 64 µg/mL
- MIC (Pseudomonas aeruginosa [7]): 64 µg/mL (≈ 80 µM)
- MIC (Escherichia coli [9]): 16 µg/mL (≈ 20 µM)
- MIC (Pseudomonas aeruginosa [10]): 32 µg/mL (≈ 40 µM)
- MIC (Pseudomonas aeruginosa [11]): 64 µg/mL (≈ 80 µM)
- MIC (Escherichia coli [15]): 16 µg/mL (≈ 20 µM)
- MIC (Pseudomonas aeruginosa [16]): 16 µg/mL
- MIC (Escherichia coli [17]): 8 µg/mL
- MIC (Klebsiella pneumoniae [19]): > 64 µg/mL
- MIC (Escherichia coli [20]): 2 µg/mL
- MIC (Klebsiella pneumoniae [21]): > 64 µg/mL
- MIC (Pseudomonas aeruginosa [24]): > 64 µg/mL
- MIC (Escherichia coli [25]): 16 µg/mL (≈ 20 µM)
- MIC (Klebsiella pneumoniae [27]): 8 µg/mL
- MIC (Klebsiella pneumoniae [28]): > 64 µg/mL
- MIC (Pseudomonas aeruginosa [29]): 32 µg/mL
- MIC (Escherichia coli [30]): 16 µg/mL
- MIC (Klebsiella pneumoniae [31]): > 64 µg/mL
- MIC (Klebsiella pneumoniae [34]): > 64 µg/mL
- MIC (Klebsiella pneumoniae [36]): 8 µg/mL
- MIC (Escherichia coli [37]): 64 µg/mL
- MIC (Pseudomonas aeruginosa [38]): 32 µg/mL
- MIC (Pseudomonas aeruginosa [40]): 32 µg/mL (≈ 40 µM)
- MIC (Klebsiella pneumoniae [41]): 8 µg/mL
- MIC (Klebsiella pneumoniae [43]): 8 µg/mL
- MIC (Escherichia coli [44]): > 64 µg/mL
SMILES: CC(C)C(O/N=C(\C(=O)N[C@@H]1C(=O)N(S(=O)(=O)O)[C@@H]1COC(=O)C1CN(C(=O)c2ccc(O)c(O)c2Cl)C1)c1csc(N)n1)c1cc(=O)c(O)cn1O (stereo not given in full)
- Selectivity Index (Escherichia coli [4]): 1 - 8
- Selectivity Index (Escherichia coli [8]): 2
- Selectivity Index (Pseudomonas aeruginosa [12]): 2
- Selectivity Index (Klebsiella pneumoniae [13]): >8
- Selectivity Index (Pseudomonas aeruginosa [14]): 1 - 2
- Selectivity Index (Pseudomonas aeruginosa [18]): 2
- Selectivity Index (Escherichia coli [22]): 2
- Selectivity Index (Pseudomonas aeruginosa [23]): 2
- Selectivity Index (Klebsiella pneumoniae [26]): >8
- Selectivity Index (Escherichia coli [32]): 8
- Selectivity Index (Escherichia coli [33]): 1
- Selectivity Index (Klebsiella pneumoniae [35]): >8
- Selectivity Index (Klebsiella pneumoniae [39]): >16
- Selectivity Index (Klebsiella pneumoniae [42]): >8
- Selectivity Index (Pseudomonas aeruginosa [45]): 1
